# Experimental data gathered from unrelated publications.
# Each line is one published result; the experiments were not run side by side.
# Target: Ribosomal protein S6 kinase beta-1 (RPS6KB1, Homo sapiens, UniProt P23443)
SMILES,observed,method,tested at,remaining binding
COc1cnc(Nc2cccc(S(N)(=O)=O)c2)nc1N1CCN(c2ccccc2)CC1,binding,competition with immobilised ligand,1 µM,94%
c1cnn2ncc(-c3ccnc(N4CCC45COC5)n3)c2c1,binding,,1 µM,66%
O=C(c1ccc(Nc2ncc(Cl)c(-c3cc4ccccc4s3)n2)cc1)N1CCC(N2CCCC2)CC1,binding,competition with immobilised ligand,1 µM,37%
C[C@H](NC(=O)c1cnc2n1[C@](C)(Cc1ccc(C#N)cc1)C(=O)N2c1cc(Cl)c(F)c(Cl)c1)C(=O)NC1(c2ccccn2)CC1,cell-free assay,competition with immobilised ligand,1 µM,100%
C[C@H]1CCN(c2nccc(-c3cnn4ncccc34)n2)C1,binding,,1 µM,81%
COc1ncc2cc3ccccc3nc2c1C#N,cell-free assay,competition with immobilised ligand,5 µM,100%
C[C@@H](c1ccc(-n2cnc3c(N)ncnc32)cc1)N1CCc2nn(C)c(Cc3ccccc3)c2C1=O,binding,competition with immobilised ligand,0.1 µM,67%
Cc1cnn2ncc(-c3ccnc(N(C)C)n3)c2c1,binding,,1 µM,82%
Cc1cnc(Nc2ccc(C(=O)N3CCC(N4CCCC4)CC3)cc2)nc1-c1cc2ccccc2s1,binding,competition with immobilised ligand,1 µM,36%
CCCOc1ccc([C@H]2[C@H](C(=O)O)[C@@H](c3ccc4c(c3)OCO4)CN2CC(=O)Nc2c(CC)cccc2CC)cc1,cell-free assay,competition with immobilised ligand,1 µM,76%
COc1cnc(Nc2cccc(S(N)(=O)=O)c2)nc1N1CCN(c2ccccc2)C(=O)C1,binding,competition with immobilised ligand,1 µM,71%
N#CC1(c2ccccn2)CCN(Cc2cc(C(=O)N3CCCC3)c(=O)n3ccccc23)CC1,binding,competition with immobilised ligand,1 µM,34%
CN(C)c1nccc(-c2cnn3ncccc23)n1,binding,,1 µM,100%
O=C(NS(=O)(=O)c1ccc(NCC2CCOCC2)c([N+](=O)[O-])c1)c1ccc(N2CCN(Cc3ccc(C(F)(F)F)cc3-c3ccc(Cl)cc3)CC2)cc1Oc1cnc2[nH]ccc2c1,cell-free assay,competition with immobilised ligand,1 µM,81%
N[C@H]1CCN(c2nccc(-c3cnn4ncccc34)n2)C1,binding,,1 µM,100%
O=C(O)c1cc(-c2ccc(C3CCNCC3)cc2)c2ccc(-c3ccc(C(F)(F)F)cc3)cc2c1,cell-free assay,competition with immobilised ligand,1 µM,100%
CN(C)c1ncc(F)c(-c2cnn3ncccc23)n1,binding,,1 µM,78%
CCN1CCN(Cc2ccc(C(=O)Nc3ccc(C)c(Oc4ccc5c(c4)CC(=O)N5)c3)cc2C(F)(F)F)CC1,binding,competition with immobilised ligand,1 µM,100%
NS(=O)(=O)c1cc(NC(=O)Cc2ccccc2)ccc1Oc1cccc(Cl)c1,cell-free assay,competition with immobilised ligand,1 µM,69%
O=C(Nc1c[nH]nc1C(=O)NC1CCNCC1)c1cc(F)cc(F)c1,binding,competition with immobilised ligand,1 µM,99%
O=C(c1ccc(Nc2ncc(Cl)c(-c3ccc(Cl)s3)n2)cc1)N1CCC(N2CCCC2)CC1,binding,competition with immobilised ligand,1 µM,21%
